# Source: ChEMBL document CHEMBL3588850, “Multivalent Amino Sugars to Recognize Different TAR RNA Conformations” (Medchemcomm, 2014)
# Calls of active or inactive are those of the source. The calls are words filed in the database; no cut-off is given here.
# What was measured:
# Nucleic Acid [1] = assay: Induction of conformational changes in wild type HIV1 TAR RNA assessed as changes in 210 to 220 nm region using 1 molar equivalents of compound at pH 6.8 by CD spectroscopy; type: nucleic-acid assay; conditions: Human immunodeficiency virus 1
# Nucleic Acid [2] = assay: Induction of conformational changes in wild type HIV1 TAR RNA assessed as increase in intensity in 265 nm region using 1 molar equivalents of compound at pH 6.8 by CD spectroscopy; type: nucleic-acid assay; conditions: Human immunodeficiency virus 1
# Nucleic Acid [3] = assay: Induction of conformational changes in HIV1 TAR RNA bulgeless mutant assessed as induction of red shift in CD spectra region using 1 molar equivalents of compound at pH 6.8 by CD spectroscopy; type: nucleic-acid assay; conditions: Human immunodeficiency virus 1
# Outline: (§1)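 Spectra recorded before and after adding 1 molar equivalent ligand (≤1% v/v, in buffer). Scan 325–200 nm at 500 nm/min, 1 nm bandwidth, 1 cm cuvette, 20 °C. Each spectrum is the average of 10 scans; ΔCD plotted.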
# Nucleic Acid [4] = assay: Induction of conformational changes in HIV1 TAR RNA tetraloop mutant assessed as induction of red shift in CD spectra region using 1 molar equivalents of compound at pH 6.8 by CD spectroscopy; type: nucleic-acid assay; conditions: Human immunodeficiency virus 1; outline: as §1
# Nucleic Acid [5] = assay: Induction of conformational changes in HIV1 TAR RNA bulgeless tetraloop mutant assessed as induction of red shift in CD spectra region using 1 molar equivalents of compound at pH 6.8 by CD spectroscopy; type: nucleic-acid assay; conditions: Human immunodeficiency virus 1; outline: as §1
# Nucleic Acid [6] = assay: Induction of conformational changes in HIV1 TAR RNA U3 bulge mutant assessed as induction of red shift in CD spectra region using 1 molar equivalents of compound at pH 6.8 by CD spectroscopy; type: nucleic-acid assay; conditions: Human immunodeficiency virus 1; outline: as §1
# Nucleic Acid [7] = assay: Induction of conformational changes in HIV1 TAR RNA bulgeless mutant assessed as changes in 260 to 270 nm region using 1 molar equivalents of compound at pH 6.8 by CD spectroscopy; type: nucleic-acid assay; conditions: Human immunodeficiency virus 1; outline: as §1
# Nucleic Acid [8] = assay: Induction of conformational changes in HIV1 TAR RNA tetraloop mutant assessed as changes in 260 to 270 nm region using 1 molar equivalents of compound at pH 6.8 by CD spectroscopy; type: nucleic-acid assay; conditions: Human immunodeficiency virus 1; outline: as §1
# Nucleic Acid [9] = assay: Induction of conformational changes in HIV1 TAR RNA bulgeless tetraloop mutant assessed as changes in 260 to 270 nm region using 1 molar equivalents of compound at pH 6.8 by CD spectroscopy; type: nucleic-acid assay; conditions: Human immunodeficiency virus 1; outline: as §1
# Nucleic Acid [10] = assay: Induction of conformational changes in HIV1 TAR RNA U3 bulge mutant aassessed as changes in 260 to 270 nm region using 1 molar equivalents of compound at pH 6.8 by CD spectroscopy; type: nucleic-acid assay; conditions: Human immunodeficiency virus 1; outline: as §1
# Nucleic Acid [11] = assay: Induction of conformational changes in HIV1 TAR RNA bulgeless mutant assessed as changes in 210 to 220 nm region using 1 molar equivalents of compound at pH 6.8 by CD spectroscopy; type: nucleic-acid assay; conditions: Human immunodeficiency virus 1; outline: as §1
# Nucleic Acid [12] = assay: Induction of conformational changes in HIV1 TAR RNA tetraloop mutant assessed as changes in 210 to 220 nm region using 1 molar equivalents of compound at pH 6.8 by CD spectroscopy; type: nucleic-acid assay; conditions: Human immunodeficiency virus 1; outline: as §1
# Nucleic Acid [13] = assay: Induction of conformational changes in HIV1 TAR RNA bulgeless tetraloop mutant assessed as changes in 210 to 220 nm region using 1 molar equivalents of compound at pH 6.8 by CD spectroscopy; type: nucleic-acid assay; conditions: Human immunodeficiency virus 1; outline: as §1
# Nucleic Acid [14] = assay: Induction of conformational changes in HIV1 TAR RNA U3 bulge mutant aassessed as changes in 210 to 220 nm region using 1 molar equivalents of compound at pH 6.8 by CD spectroscopy; type: nucleic-acid assay; conditions: Human immunodeficiency virus 1; outline: as §1
# [15] = test system: Human immunodeficiency virus 1; assay: Induction of thermal stability changes in wild type HIV1 TAR RNA assessed as change in melting temperature using 1 molar equivalents of compound pre-incubated for 4 hrs at pH 6.8 at 4 degC before test by UV thermal denaturation assay
# [16] = test system: Human immunodeficiency virus 1; assay: Induction of thermal stability changes in HIV1 TAR RNA U3 bulge mutant assessed as change in melting temperature using 1 molar equivalents of compound pre-incubated for 4 hrs at pH 6.8 at 4 degC before test by UV thermal denaturation assay
# Outline: (§2)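 TAR RNA mutants at 1 μM/strand mixed with 1 or 2 molar equivalents of ligand in 100 mM KCl, 10 mM SC, 0.5 mM EDTA, pH 6.8, then held 4 h at 4 °C. Absorbance at 260 nm in 1 cm cuvettes, 15–100 °C, heating 0.3 °C/min. Tm taken from first-derivative plots and compared with the no-ligand sample.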
# [17] = test system: Human immunodeficiency virus 1; assay: Induction of thermal stability changes in HIV1 TAR RNA tetraloop mutant assessed as change in melting temperature using 1 molar equivalents of compound pre-incubated for 4 hrs at pH 6.8 at 4 degC before test by UV thermal denaturation assay; outline: as §2
# [18] = test system: Human immunodeficiency virus 1; assay: Induction of thermal stability changes in HIV1 TAR RNA bulgeless mutant assessed as change in melting temperature using 1 molar equivalents of compound pre-incubated for 4 hrs at pH 6.8 at 4 degC before test by UV thermal denaturation assay; outline: as §2
# [19] = test system: Human immunodeficiency virus 1; assay: Induction of thermal stability changes in HIV1 TAR RNA bulgeless tetraloop mutant assessed as change in melting temperature using 1 molar equivalents of compound pre-incubated for 4 hrs at pH 6.8 at 4 degC before test by UV thermal denaturation assay; outline: as §2
# Nucleic Acid [20] = assay: Binding affinity to wild type HIV1 TAR RNA at pH 6.8 by ethidium bromide displacement assay; type: nucleic-acid assay, Human immunodeficiency virus 1
# Outline: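 TAR RNA (200 nM/strand) and EtBr (5 μM) in 100 mM KCl, 10 mM SC, 0.5 mM EDTA, pH 6.8, titrated with ligand aliquots (at most 4% v/v). Fluorescence excited at 545 nm and read at 610 nm. IC50 is the ligand concentration that displaces 50% of EtBr, taken from a sigmoidal fit of fraction displaced versus log ligand concentration.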
# Nucleic Acid [21] = assay: Binding affinity to HIV1 TAR RNA tetraloop mutant at pH 6.8 by ethidium bromide displacement assay; type: nucleic-acid assay, Human immunodeficiency virus 1
# Outline: (§3)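 Synthetic 2′-ACE-protected TAR RNA, deprotected, heated 98 °C 5 min, then ice-cooled 15 min. TAR RNA at 200 nM/strand with ethidium bromide 5 μM in 100 mM KCl, 10 mM SC, 0.5 mM EDTA, pH 6.8. Ligand added stepwise, ≤4% v/v. Excitation 545 nm, emission 580–660 nm, intensity at 610 nm normalized. IC50 from sigmoidal fit of fraction EtBr displaced vs log ligand; association constants from Scatchard analysis.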
# Nucleic Acid [22] = assay: Binding affinity to HIV1 TAR RNA bulgeless tetraloop mutant at pH 6.8 by ethidium bromide displacement assay; type: nucleic-acid assay, Human immunodeficiency virus 1; outline: as §3
# Nucleic Acid [23] = assay: Binding affinity to HIV1 TAR RNA U3 bulge mutant at pH 6.8 by ethidium bromide displacement assay; type: nucleic-acid assay, Human immunodeficiency virus 1; outline: as §3
# Nucleic Acid [24] = assay: Binding affinity to wild type HIV1 TAR RNA assessed as association constant at pH 6.8 by ethidium bromide displacement assay based Scatchard analysis method; type: nucleic-acid assay; conditions: Human immunodeficiency virus 1
# Outline: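 Ethidium bromide displacement: 5 μM EtBr with TAR RNA at 200 nM/strand (under 20% of EtBr bound) in 100 mM KCl, 10 mM SC, 0.5 mM EDTA, pH 6.8. Ligand added in concentrated aliquots, at most 4% v/v. Excitation 545 nm, emission 580–660 nm, intensity at 610 nm. Association constant obtained by Scatchard analysis of the titration data.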
# Nucleic Acid [25] = assay: Binding affinity to HIV1 TAR RNA bulgeless mutant assessed as association constant at pH 6.8 by ethidium bromide displacement assay based Scatchard analysis method; type: nucleic-acid assay; conditions: Human immunodeficiency virus 1; outline: as §3
# Nucleic Acid [26] = assay: Binding affinity to HIV1 TAR RNA tetraloop mutant assessed as association constant at pH 6.8 by ethidium bromide displacement assay based Scatchard analysis method; type: nucleic-acid assay; conditions: Human immunodeficiency virus 1; outline: as §3
# Nucleic Acid [27] = assay: Binding affinity to HIV1 TAR RNA bulgeless tetraloop mutant assessed as association constant at pH 6.8 by ethidium bromide displacement assay based Scatchard analysis method; type: nucleic-acid assay; conditions: Human immunodeficiency virus 1; outline: as §3
# Nucleic Acid [28] = assay: Binding affinity to HIV1 TAR RNA U3 bulge mutant at assessed as association constant at pH 6.8 by ethidium bromide displacement assay based Scatchard analysis method; type: nucleic-acid assay; conditions: Human immunodeficiency virus 1; outline: as §3
# Nucleic Acid [29] = assay: Binding affinity to wild type HIV1 TAR RNA assessed as induction of chemical shifts changes of GH1 and UH3 regions by NMR spectroscopy; type: nucleic-acid assay; conditions: Human immunodeficiency virus 1
# Outline: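 Imino-region 1D 1H jump-return echo spectra recorded at 298 K on an 850 MHz instrument with a cryoprobe, with increasing amounts of ligand added.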
# Nucleic Acid [30] = assay: Binding affinity to HIV1 TAR RNA tetraloop mutant assessed as induction of imino chemical shifts changes by NMR spectroscopy; type: nucleic-acid assay; conditions: Human immunodeficiency virus 1
compound,measurement,setting,value
NC[C@@H]1O[C@H](O[C@H]2[C@@H](O)[C@H](O[C@@H]3[C@@H](O)[C@H](N)C[C@H](N)[C@H]3O[C@H]3O[C@H](CN)[C@@H](O)[C@H](O)[C@H]3N)O[C@@H]2Cn2cc(COCc3cn(C[C@H]4O[C@@H](O[C@@H]5[C@@H](O)[C@H](N)C[C@H](N)[C@H]5O[C@H]5O[C@H](CN)[C@@H](O)[C@H](O)[C@H]5N)[C@H](O)[C@@H]4O[C@H]4O[C@@H](CN)[C@@H](O)[C@H](O)[C@H]4N)nn3)nn2)[C@H](N)[C@@H](O)[C@@H]1O,Activity,Nucleic Acid [1],Active
same,Activity,Nucleic Acid [2],inactive
same,Activity,Nucleic Acid [3],Active
same,Activity,Nucleic Acid [4],Active
same,Activity,Nucleic Acid [5],Active
same,Activity,Nucleic Acid [6],Active
same,Activity,Nucleic Acid [7],Active
same,Activity,Nucleic Acid [8],Active
same,Activity,Nucleic Acid [9],Active
same,Activity,Nucleic Acid [10],Active
same,Activity,Nucleic Acid [11],inactive
same,Activity,Nucleic Acid [12],inactive
same,Activity,Nucleic Acid [13],inactive
same,Activity,Nucleic Acid [14],Active
same,ΔTm,[15],10.2 °C
same,ΔTm,[16],8.5 °C
same,ΔTm,[17],6 °C
same,ΔTm,[18],5 °C
same,ΔTm,[19],> 5 °C
same,IC50,Nucleic Acid [20],112 nM
same,IC50,Nucleic Acid [21],156 nM
same,IC50,Nucleic Acid [22],122 nM
same,IC50,Nucleic Acid [23],186 nM
same,K,Nucleic Acid [24],1.2 ×10⁸ /M
same,K,Nucleic Acid [25],7.5 ×10⁷ /M
same,K,Nucleic Acid [26],2.7 ×10⁷ /M
same,K,Nucleic Acid [27],2.3 ×10⁸ /M
same,K,Nucleic Acid [28],1.6 ×10⁷ /M
same,Activity,Nucleic Acid [29],Dose-dependent effect
same,Activity,Nucleic Acid [30],Active
